Assay results taken from ChEMBL document CHEMBL4145619, “Computer-Assisted Discovery of Retinoid X Receptor Modulating Natural Products and Isofunctional Mimetics” (J Med Chem, 2018).
The source made the active and inactive calls. The rule behind the calls is not given here.

Tests used:
Format in all cases: cell-based
[1] = molecular target: T1, Retinoic acid receptor RXR-alpha (Homo sapiens) (UniProt P19793); test: Transactivation of human Gal4-fused RXRalpha LBD expressed in HEK293T cells at 30 uM after 12 to 14 hrs by dual-glo luciferase assay
T1 sequence (whole entry): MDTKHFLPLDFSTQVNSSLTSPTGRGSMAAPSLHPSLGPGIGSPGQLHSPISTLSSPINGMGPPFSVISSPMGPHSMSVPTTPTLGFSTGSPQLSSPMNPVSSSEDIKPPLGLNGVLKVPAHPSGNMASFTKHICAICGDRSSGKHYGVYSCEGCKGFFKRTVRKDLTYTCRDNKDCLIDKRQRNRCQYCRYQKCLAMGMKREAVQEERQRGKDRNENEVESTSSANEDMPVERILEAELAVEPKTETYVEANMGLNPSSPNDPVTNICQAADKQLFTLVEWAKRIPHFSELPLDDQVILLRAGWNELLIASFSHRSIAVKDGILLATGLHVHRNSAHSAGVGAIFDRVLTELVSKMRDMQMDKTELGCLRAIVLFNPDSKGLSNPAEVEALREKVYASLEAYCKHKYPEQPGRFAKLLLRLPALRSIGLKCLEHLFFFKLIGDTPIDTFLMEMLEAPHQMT
Summary of the method: (§1)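 Single-concentration selectivity profiling in Gal4-hybrid reporter gene assays in HEK293T cells. Each nuclear receptor construct (RAR, PPAR, LXR, FXR, CAR, VDR, PXR, RXR) was tested at 30 μM.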

[2] = molecular target: T2, Retinoic acid receptor alpha (Homo sapiens) (UniProt P10276); test: Transactivation of human Gal4-fused RARalpha LBD expressed in HEK293T cells at 30 uM after 12 to 14 hrs by dual-glo luciferase assay; summary of the method: as §1
T2 sequence (whole entry): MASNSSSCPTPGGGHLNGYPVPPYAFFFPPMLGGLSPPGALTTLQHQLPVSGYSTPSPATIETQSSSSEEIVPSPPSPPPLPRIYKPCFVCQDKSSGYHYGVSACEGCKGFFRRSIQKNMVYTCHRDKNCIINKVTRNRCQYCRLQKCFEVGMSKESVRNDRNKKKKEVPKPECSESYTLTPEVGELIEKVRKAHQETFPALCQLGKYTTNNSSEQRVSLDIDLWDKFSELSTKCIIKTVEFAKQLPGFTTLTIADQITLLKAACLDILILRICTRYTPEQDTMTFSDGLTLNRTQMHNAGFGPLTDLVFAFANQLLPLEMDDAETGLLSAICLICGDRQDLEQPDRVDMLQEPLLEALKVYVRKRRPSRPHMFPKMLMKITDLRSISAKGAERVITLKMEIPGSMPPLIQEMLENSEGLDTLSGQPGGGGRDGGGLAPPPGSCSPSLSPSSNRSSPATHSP

[3] = molecular target: T3, Peroxisome proliferator-activated receptor gamma (Homo sapiens) (UniProt P37231); test: Transactivation of human Gal4-fused PPARgamma LBD expressed in HEK293T cells at 30 uM after 12 to 14 hrs by dual-glo luciferase assay; summary of the method: as §1
T3 sequence (whole entry): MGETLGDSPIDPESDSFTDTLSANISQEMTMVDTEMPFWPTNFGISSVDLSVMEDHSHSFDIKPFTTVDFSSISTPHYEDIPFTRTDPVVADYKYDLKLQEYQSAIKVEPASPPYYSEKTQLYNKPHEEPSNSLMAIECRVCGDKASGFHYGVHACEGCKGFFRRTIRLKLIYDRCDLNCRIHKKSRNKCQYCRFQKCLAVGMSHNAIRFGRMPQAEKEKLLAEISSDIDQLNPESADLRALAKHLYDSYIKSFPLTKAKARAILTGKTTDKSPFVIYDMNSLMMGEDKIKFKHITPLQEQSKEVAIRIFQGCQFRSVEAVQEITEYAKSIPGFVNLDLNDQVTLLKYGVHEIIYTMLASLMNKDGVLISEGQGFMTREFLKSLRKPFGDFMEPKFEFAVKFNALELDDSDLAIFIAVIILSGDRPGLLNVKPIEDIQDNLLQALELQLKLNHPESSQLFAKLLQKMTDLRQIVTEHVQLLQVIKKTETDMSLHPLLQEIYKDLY

[4] = molecular target: T4, Peroxisome proliferator-activated receptor delta (Homo sapiens) (UniProt Q03181); test: Transactivation of human Gal4-fused PPARdelta LBD expressed in HEK293T cells at 30 uM after 12 to 14 hrs by dual-glo luciferase assay; summary of the method: as §1
T4 sequence (whole entry): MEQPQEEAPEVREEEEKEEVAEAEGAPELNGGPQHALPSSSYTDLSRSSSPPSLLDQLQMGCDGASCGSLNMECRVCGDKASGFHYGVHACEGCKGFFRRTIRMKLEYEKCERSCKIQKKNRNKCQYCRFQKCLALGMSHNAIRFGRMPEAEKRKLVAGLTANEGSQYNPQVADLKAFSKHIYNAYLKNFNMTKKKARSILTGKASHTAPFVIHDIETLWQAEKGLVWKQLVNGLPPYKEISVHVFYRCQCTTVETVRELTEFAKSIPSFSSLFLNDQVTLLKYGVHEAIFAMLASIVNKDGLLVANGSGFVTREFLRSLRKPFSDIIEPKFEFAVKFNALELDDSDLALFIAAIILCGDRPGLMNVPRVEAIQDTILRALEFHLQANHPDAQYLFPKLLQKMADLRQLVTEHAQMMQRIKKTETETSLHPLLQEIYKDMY

[5] = molecular target: T5, Oxysterols receptor LXR-alpha (Homo sapiens) (UniProt Q13133); test: Transactivation of human Gal4-fused LXRalpha LBD expressed in HEK293T cells at 30 uM after 12 to 14 hrs by dual-glo luciferase assay; summary of the method: as §1
T5 sequence (whole entry): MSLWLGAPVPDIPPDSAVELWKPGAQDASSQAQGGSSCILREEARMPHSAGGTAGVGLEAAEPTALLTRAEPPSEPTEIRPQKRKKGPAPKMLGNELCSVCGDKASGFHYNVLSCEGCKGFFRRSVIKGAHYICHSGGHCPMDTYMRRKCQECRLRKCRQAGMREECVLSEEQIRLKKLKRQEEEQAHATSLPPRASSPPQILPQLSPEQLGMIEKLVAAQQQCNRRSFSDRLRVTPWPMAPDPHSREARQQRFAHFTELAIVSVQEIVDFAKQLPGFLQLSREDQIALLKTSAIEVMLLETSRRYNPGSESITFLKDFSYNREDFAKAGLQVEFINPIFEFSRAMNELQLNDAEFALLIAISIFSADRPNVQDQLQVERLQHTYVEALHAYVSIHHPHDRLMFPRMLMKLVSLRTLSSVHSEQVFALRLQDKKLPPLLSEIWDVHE

CC1=C2[C@H](/C=C(\C)C(=O)O)CC[C@@H](C)[C@H]2CC1 [VALERENIC ACID]
Activity [1]: Active | Activity [2]: inactive | Activity [3]: inactive | Activity [4]: inactive | Activity [5]: inactive
